{"source": "ChEMBL document CHEMBL1833950", "about": "“Inhibition of steroid sulfatase with 4-substituted estrone and estradiol derivatives” (Bioorg Med Chem, 2011)", "key": {"Steryl-sulfatase [1]": {"target": "T1, Steryl-sulfatase (Homo sapiens, UniProt P08842)", "T1 sequence (P08842 whole entry)": "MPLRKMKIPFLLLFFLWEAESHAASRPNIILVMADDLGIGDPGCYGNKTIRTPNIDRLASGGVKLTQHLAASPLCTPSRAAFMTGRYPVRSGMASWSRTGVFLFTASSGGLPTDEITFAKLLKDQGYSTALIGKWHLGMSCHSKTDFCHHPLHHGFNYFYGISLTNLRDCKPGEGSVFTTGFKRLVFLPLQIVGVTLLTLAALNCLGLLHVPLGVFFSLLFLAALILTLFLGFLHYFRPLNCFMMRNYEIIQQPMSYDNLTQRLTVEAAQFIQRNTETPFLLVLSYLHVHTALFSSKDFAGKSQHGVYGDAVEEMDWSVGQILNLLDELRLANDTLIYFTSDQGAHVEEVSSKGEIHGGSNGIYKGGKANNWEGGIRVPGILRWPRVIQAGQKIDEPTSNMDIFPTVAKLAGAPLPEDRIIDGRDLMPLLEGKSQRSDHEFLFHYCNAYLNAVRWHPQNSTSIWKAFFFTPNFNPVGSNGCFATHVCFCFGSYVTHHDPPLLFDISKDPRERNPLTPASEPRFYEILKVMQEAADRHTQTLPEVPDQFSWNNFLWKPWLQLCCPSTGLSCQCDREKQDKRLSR", "test": "(§1) Inhibition of human steroid sulfatase using 4-methylumbelliferyl sulfate substrate after 10 mins by fluorescence assay", "in_short": "(§2)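 Inhibitor is added in DMSO/Tris (1:1) and the reaction is started with enzyme. 4-MUS is 200 µM final. 4-Methylumbelliferone fluorescence (ex 360/em 460 nm) is followed for 10 min at 25 °C. Triplicates; percent activity is taken versus an inhibitor-free control and IC50 derived.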"}, "[2]": {"target": "T2, Steryl-sulfatase (Homo sapiens) (UniProt P08842)", "T2 sequence (whole entry)": "T1 sequence (P08842 whole entry)", "test": "Reversible inhibition of human steroid sulfatase using 4-methylumbelliferyl sulfate as substrate at 50 uM after 10 mins by fluorescence assay"}, "[3]": {"target": "T2, Steryl-sulfatase (Homo sapiens)", "test": "as §1", "in_short": "as §2"}, "[4]": {"target": "T2, Steryl-sulfatase (Homo sapiens)", "test": "Inhibition of human steroid sulfatase using 4-methylumbelliferyl sulfate as substrate at 10 uM by fluorescence assay"}, "Steryl-sulfatase [5]": {"target": "T1, Steryl-sulfatase", "test": "Mixed type inhibition of human steroid sulfatase using 4-methylumbelliferyl sulfate substrate by Lineweaver-Burk plot analysis"}, "[6]": {"target": "T2, Steryl-sulfatase (Homo sapiens)", "test": "Ratio of Kinact to Ki for human steroid sulfatase after 5 mins by Kitz-Wilson plot analysis"}, "[7]": {"target": "T2, Steryl-sulfatase (Homo sapiens)", "test": "Reversible inhibition of human steroid sulfatase using 4-methylumbelliferyl sulfate substrate assessed as enzyme activity recovery at 1 uM after 60 mins by fluorescence assay", "set-up": "scale not given: the % may be the effect or the level left", "in_short": "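Aliquots are assayed with 4 mM 4-MUS at 0 and 60 min. The rest is dialysed against 0.1 M Tris-HCl pH 7.0, 0.1% Triton X-100, with activity measured at 540, 1020 and 1500 min. Triplicates, with an inhibitor-free control.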"}, "[8]": {"target": "T2, Steryl-sulfatase (Homo sapiens)", "test": "(§3) Inhibition of human steroid sulfatase using 4-methylumbelliferyl sulfate substrate after 5 mins by Kitz-Wilson plot analysis"}, "[9]": {"target": "T2, Steryl-sulfatase (Homo sapiens)", "test": "Inhibition of human steroid sulfatase using 4-methylumbelliferyl sulfate substrate at 1 uM after 60 mins by fluorescence assay"}, "Steryl-sulfatase [10]": {"target": "T1, Steryl-sulfatase", "test": "Time-dependent inhibition of human steroid sulfatase using 4-methylumbelliferyl sulfate substrate by Kitz-Wilson plot analysis"}, "Steryl-sulfatase [11]": {"target": "T1, Steryl-sulfatase", "test": "Inhibition of human steroid sulfatase using 4-methylumbelliferyl sulfate substrate over 50 mins by Kitz-Wilson plot analysis"}, "[12]": {"target": "T2, Steryl-sulfatase (Homo sapiens)", "test": "Inhibition of human steroid sulfatase using 4-methylumbelliferyl sulfate substrate at 50 uM by fluorescence assay"}, "Steryl-sulfatase [13]": {"target": "T1, Steryl-sulfatase", "test": "as §3"}, "Steryl-sulfatase [14]": {"target": "T1, Steryl-sulfatase", "test": "Inhibition of human purified steroid sulfatase", "in_short": "as §2"}, "[15]": {"target": "T2, Steryl-sulfatase (Homo sapiens)", "test": "Inhibition of human steroid sulfatase using 4-methylumbelliferyl sulfate substrate at 10 uM after 60 mins by fluorescence assay"}, "[16]": {"test": "Aqueous solubility of the compound", "format": "physicochemical", "settings": "buffer"}, "Steryl-sulfatase [17]": {"target": "T1, Steryl-sulfatase", "test": "Non-Competitive inhibition of human steroid sulfatase using 4-methylumbelliferyl sulfate substrate by Lineweaver-Burk plot analysis"}}, "note": "Active and inactive are the calls of the source. The rule behind the calls is not given here."}
{"smiles": "C[C@]12CC[C@@H]3c4ccc(O)c(C(=O)O)c4CC[C@H]3[C@@H]1CCC2=O", "values": [{"measurement": "IC50", "setting": "Steryl-sulfatase [1]", "result": 215000, "unit": "nM"}]}
{"smiles": "C[C@]12CC[C@@H]3c4cc([N+](=O)[O-])c(O)c(C=O)c4CC[C@H]3[C@@H]1CCC2=O", "values": [{"measurement": "inhibition", "setting": "[2]", "result": "< 50", "unit": "%"}, {"measurement": "inhibition", "setting": "[3]", "result": "inactive"}, {"measurement": "Inhibition activity (active/inactive)", "setting": "[4]", "result": "inactive"}]}
{"smiles": "C[C@]12CC[C@@H]3c4ccc(O)c(F)c4CC[C@H]3[C@@H]1CC[C@@]2(O)Cc1ccccc1", "values": [{"measurement": "Ki", "setting": "Steryl-sulfatase [1]", "result": 30, "unit": "nM"}, {"measurement": "Ki", "setting": "Steryl-sulfatase [5]", "result": 90, "unit": "nM"}]}
{"smiles": "C[C@]12CC[C@@H]3c4ccc(O)c(C=O)c4CC[C@H]3[C@@H]1CC[C@@]2(O)Cc1ccccc1", "values": [{"measurement": "Ratio", "setting": "[6]", "result": 2.3, "unit": "×10⁵ /M/min"}, {"measurement": "Activity", "setting": "[7]", "result": 14, "unit": "%"}, {"measurement": "Kinact", "setting": "[8]", "result": 0.021, "unit": "min⁻¹"}, {"measurement": "inhibition", "setting": "[9]", "result": 95, "unit": "%"}, {"measurement": "Ki", "setting": "Steryl-sulfatase [10]", "result": 85, "unit": "nM"}, {"measurement": "inhibition", "setting": "[3]", "result": "Dose-dependent effect"}, {"measurement": "Ki", "setting": "Steryl-sulfatase [11]", "result": 85, "unit": "nM"}, {"measurement": "Inhibition activity (active/inactive)", "setting": "[4]", "result": "Active"}]}
{"smiles": "C[C@]12CC[C@@H]3c4ccc(O)c(C#N)c4CC[C@H]3[C@@H]1CCC2=O", "values": [{"measurement": "IC50", "setting": "Steryl-sulfatase [1]", "result": 6700, "unit": "nM"}]}
{"smiles": "C=Cc1c(O)ccc2c1CC[C@@H]1[C@@H]2CC[C@]2(C)C(=O)CC[C@@H]12", "values": [{"measurement": "inhibition", "setting": "[12]", "result": 45, "unit": "%"}]}
{"smiles": "C[C@]12CC[C@@H]3c4cc(Br)c(O)cc4CC[C@H]3[C@@H]1CCC2=O", "values": [{"measurement": "IC50", "setting": "Steryl-sulfatase [1]", "result": 40000, "unit": "nM"}]}
{"smiles": "C[C@]12CC[C@@H]3c4ccc(O)c(N)c4CC[C@H]3[C@@H]1CC[C@@H]2O", "values": [{"measurement": "inhibition", "setting": "[12]", "result": 43, "unit": "%"}]}
{"smiles": "C[C@]12CC[C@@H]3c4ccc(O)c(C=O)c4CC[C@H]3[C@@H]1CCC2=O", "values": [{"measurement": "Ratio", "setting": "[6]", "result": 1, "unit": "×10⁵ /M/min"}, {"measurement": "Activity", "setting": "[7]", "result": 2, "unit": "%"}, {"measurement": "Kinact", "setting": "[8]", "result": 0.13, "unit": "min⁻¹"}, {"measurement": "Ki", "setting": "Steryl-sulfatase [13]", "result": 1500, "unit": "nM"}, {"measurement": "Ki", "setting": "Steryl-sulfatase [10]", "result": 1500, "unit": "nM"}, {"measurement": "Ki", "setting": "Steryl-sulfatase [14]", "result": 1500, "unit": "nM"}]}
{"smiles": "C[C@]12CC[C@@H]3c4ccc(O)c(CN)c4CC[C@H]3[C@@H]1CC[C@@H]2O", "values": [{"measurement": "inhibition", "setting": "[12]", "result": 4, "unit": "%"}]}
{"smiles": "C[C@]12CC[C@@H]3c4cc(C=O)c(O)cc4CC[C@H]3[C@@H]1CC[C@@]2(O)Cc1ccccc1", "values": [{"measurement": "inhibition", "setting": "[15]", "result": 15, "unit": "%"}]}
{"smiles": "C[C@]12CC[C@@H]3c4cc(C=O)c(O)c(C=O)c4CC[C@H]3[C@@H]1CCC2=O", "values": [{"measurement": "solubility", "setting": "[16]", "result": "soluble"}, {"measurement": "IC50", "setting": "Steryl-sulfatase [1]", "result": 224000, "unit": "nM"}, {"measurement": "Inhibition activity (active/inactive)", "setting": "[4]", "result": "inactive"}]}
{"smiles": "C[C@]12CC[C@@H]3c4cc([N+](=O)[O-])c(O)c([N+](=O)[O-])c4CC[C@H]3[C@@H]1CCC2=O", "values": [{"measurement": "IC50", "setting": "Steryl-sulfatase [1]", "result": 26000, "unit": "nM"}]}
{"smiles": "C[C@]12CC[C@@H]3c4ccc(O)cc4CC[C@H]3[C@@H]1CC[C@@]2(O)Cc1ccccc1", "values": [{"measurement": "Ki", "setting": "Steryl-sulfatase [1]", "result": 250, "unit": "nM"}]}
{"smiles": "C[C@]12CC[C@@H]3c4cc([N+](=O)[O-])c(O)cc4CC[C@H]3[C@@H]1CCC2=O", "values": [{"measurement": "IC50", "setting": "Steryl-sulfatase [1]", "result": 17000, "unit": "nM"}]}
{"smiles": "C[C@]12CC[C@@H]3c4cc(Br)c(O)c(C=O)c4CC[C@H]3[C@@H]1CCC2=O", "values": [{"measurement": "inhibition", "setting": "[3]", "result": "inactive"}, {"measurement": "IC50", "setting": "Steryl-sulfatase [1]", "result": 145000, "unit": "nM"}, {"measurement": "Inhibition activity (active/inactive)", "setting": "[4]", "result": "inactive"}]}
{"smiles": "C[C@]12CC[C@@H]3c4cc(C=O)c(O)cc4CC[C@H]3[C@@H]1CCC2=O", "values": [{"measurement": "inhibition", "setting": "[3]", "result": "inactive"}, {"measurement": "Inhibition activity (active/inactive)", "setting": "[4]", "result": "inactive"}]}
{"smiles": "C[C@]12CC[C@@H]3c4ccc(O)c(F)c4CC[C@H]3[C@@H]1CCC2=O", "values": [{"measurement": "IC50", "setting": "Steryl-sulfatase [1]", "result": 3300, "unit": "nM"}]}
{"smiles": "C[C@]12CC[C@@H]3c4ccc(O)c([N+](=O)[O-])c4CC[C@H]3[C@@H]1CC[C@@H]2O", "values": [{"measurement": "IC50", "setting": "Steryl-sulfatase [1]", "result": 2800, "unit": "nM"}]}
{"smiles": "C[C@]12CC[C@@H]3c4ccc(O)c(Br)c4CC[C@H]3[C@@H]1CCC2=O", "values": [{"measurement": "IC50", "setting": "Steryl-sulfatase [1]", "result": 4800, "unit": "nM"}]}
{"smiles": "C[C@]12CC[C@@H]3c4ccc(C=O)cc4CC[C@H]3[C@@H]1CCC2=O", "values": [{"measurement": "inhibition", "setting": "[3]", "result": "inactive"}, {"measurement": "Inhibition activity (active/inactive)", "setting": "[4]", "result": "inactive"}]}
{"smiles": "C[C@]12CC[C@@H]3c4ccc(O)c([N+](=O)[O-])c4CC[C@H]3[C@@H]1CCC2=O", "values": [{"measurement": "Ki", "setting": "Steryl-sulfatase [17]", "result": 1400, "unit": "nM"}, {"measurement": "IC50", "setting": "Steryl-sulfatase [1]", "result": 2400, "unit": "nM"}]}
{"smiles": "C[C@]12CC[C@@H]3c4ccc(O)c(CO)c4CC[C@H]3[C@@H]1CCC2=O", "values": [{"measurement": "inhibition", "setting": "[12]", "result": 46, "unit": "%"}]}
